Test results from ChEMBL document CHEMBL1127371, “Acyl CoA:cholesterol acyltransferase (ACAT) inhibitors: synthesis and structure-activity relationship studies of a new series of trisubstituted imidazoles” (J Med Chem, 1994).
Values joined by “and” are separate entries in the source; they are usually repeats but may differ in a detail not shown here. Equal entries are not always repeated.

Assays:
[1] = molecular target: T1, Sterol O-acyltransferase 1 (Rattus norvegicus, UniProt O70536); assay: In vitro inhibition of Acyl coenzyme A:cholesterol acyltransferase in rat hepatic microsomes; design: species or system Liver
T1 sequence (O70536 whole entry): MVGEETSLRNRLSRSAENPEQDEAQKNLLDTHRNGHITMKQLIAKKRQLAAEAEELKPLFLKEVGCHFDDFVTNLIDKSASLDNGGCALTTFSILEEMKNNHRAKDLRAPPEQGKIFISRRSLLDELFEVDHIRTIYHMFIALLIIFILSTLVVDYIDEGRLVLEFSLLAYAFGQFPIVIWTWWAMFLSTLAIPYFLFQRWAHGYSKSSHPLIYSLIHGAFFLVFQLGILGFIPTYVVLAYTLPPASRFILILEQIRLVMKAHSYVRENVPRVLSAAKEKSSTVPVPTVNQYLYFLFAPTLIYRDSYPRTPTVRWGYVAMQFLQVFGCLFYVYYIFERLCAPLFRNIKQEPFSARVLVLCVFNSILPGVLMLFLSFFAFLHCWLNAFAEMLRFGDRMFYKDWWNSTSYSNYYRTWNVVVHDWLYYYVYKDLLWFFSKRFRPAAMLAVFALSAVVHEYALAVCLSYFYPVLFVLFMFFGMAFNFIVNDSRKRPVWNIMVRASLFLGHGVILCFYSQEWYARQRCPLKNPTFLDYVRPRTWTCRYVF
Method in brief: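 Rat hepatic microsomes were incubated with labelled oleoyl-CoA, and formation of labelled cholesterol oleate was measured (pmol/min/mg). Assays were run in duplicate with at least four inhibitor concentrations bracketing the IC50.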

Cricetinae gen. sp. = assay: Tested anti-hypercholesterolaemic value(AHV) is the ratio of observed reduction in serum cholesterol to difference between control and baseline levels x100 at 10 mg/kg/day dose; assay type: functional
Mesocricetus auratus [2] = species on record: Mesocricetus auratus; assay: Evaluated for Syrian hamsters fed with a 0.8% cholesterol-supplemented chow diet for 7 days
Mesocricetus auratus [3] = species on record: Mesocricetus auratus; assay: Evaluated for Syrian hamsters fed with a 2.5% cholesterol-supplemented chow diet for 3 days
Mesocricetus auratus [4] = species on record: Mesocricetus auratus; assay: Evaluated for Syrian hamsters fed with 0.8% cholesterol-supplemented chow diet for 7 days
Mesocricetus auratus [5] = species on record: Mesocricetus auratus; assay: Evaluated for Syrian hamsters fed with 2.5% cholesterol-supplemented chow diet for 3 days

| SMILES | IC50 [1] [nM] | further results |
| --- | --- | --- |
| CCCCCCCN(CC(C)(C)CCSc1nc(-c2ccccc2)c(-c2ccccc2)[nH]1)C(=O)Nc1ccc(F)cc1F | 70 |  |
| CC(C)NC(=O)N(CCCCCSc1nc(-c2ccccc2)c(-c2ccccc2)[nH]1)c1ccccc1 | 80 |  |
| CCCCCCCN(CCCCCNc1nc(-c2ccccc2)c(-c2ccccc2)[nH]1)C(=O)Nc1ccc(F)cc1F | 3500 |  |
| CCCCCCCN(CCCCCSc1nc(-c2ccccc2)c(-c2ccccc2)[nH]1)C(=O)NC1CCCCC1 | 10 |  |
| CCCCCCCN(CCCCCSc1nc(-c2ccccc2)c(-c2ccccc2)[nH]1)C(=O)Nc1ccc([N+](=O)[O-])cc1 | 80 | AHV (Cricetinae gen. sp.): 38%; Serum cholesterol (Mesocricetus auratus [2]): 277 mg % |
| O=C(NCCCCCSc1nc(-c2ccccc2)c(-c2ccccc2)[nH]1)Nc1ccc(F)cc1F | 400 |  |
| CCCCCCCN(CCCCCSc1nc(-c2ccccc2)c(-c2ccccc2)[nH]1)C(=O)NC | 40 |  |
| CCCCCCCN(CCSc1nc(-c2ccccc2)c(-c2ccccc2)[nH]1)C(=O)Nc1ccc(F)cc1F | 70 |  |
| CCCCCCCN(CCCCCSc1nc(-c2ccccc2)c(-c2ccccc2)[nH]1)C(=O)Oc1ccccc1 | 20 |  |
| CCCN(CCCCCSc1nc(-c2ccccc2)c(-c2ccccc2)[nH]1)C(=O)Nc1ccc(F)cc1F | 30 |  |
| CCCCCCCN(CCCCCSc1nc(-c2ccccc2)c(-c2ccccc2)[nH]1)C(=O)c1ccc(F)cc1F | 60 |  |
| CCCCCCCN(CCCCCSc1ncc(-c2ccccc2)n1-c1ccccc1)C(=O)Nc1ccc(F)cc1F | 7200 |  |
| CCCCCCCN(CCCCCSc1nc(-c2ccccc2)c(-c2ccccc2)[nH]1)/C(S)=N\c1ccc(F)cc1F | 58 |  |
| CC(C)c1cccc(C(C)C)c1NC(=O)NCCCCCSc1nc(-c2ccccc2)c(-c2ccccc2)[nH]1 | 510 |  |
| CCCCCCCN(CCCCCSc1nc(-c2ccccc2)c(-c2ccccc2)[nH]1)C(=O)Nc1ccccc1 | 23 |  |
| CCCCCCCN(CCCCCSc1nc(-c2ccccc2)c(-c2ccccc2)[nH]1)C(=O)NC(C)C | 20 |  |
| CCCCCCCN(CCCCCSc1nc(-c2ccccc2)c(-c2ccccc2)[nH]1)C(=O)c1ccccc1 | 50 |  |
| O=C(Nc1ccc(F)cc1F)N(CCCCCSc1nc(-c2ccccc2)c(-c2ccccc2)[nH]1)CCCc1ccccc1 | 30 |  |
| CCCCCCCN(CCCCCSc1nc(-c2ccccc2)c(-c2ccccc2)[nH]1)C(=O)CCC | 30 | AHV (Cricetinae gen. sp.): 43%; Serum cholesterol (Mesocricetus auratus [2]): 245 mg % |
| CCCCCCCN(CCCCCSc1nc(-c2ccccc2)c(-c2ccccc2)[nH]1)C(=O)CC1CCCCC1 | 30 |  |
| CCCCCCCN(Cc1ccc(CSc2nc(-c3ccccc3)c(-c3ccccc3)[nH]2)cc1)C(=O)Nc1ccc(F)cc1F | 200 |  |
| CCCCCCCN(CCCCCCc1nc(-c2ccccc2)c(-c2ccccc2)[nH]1)C(=O)Nc1ccc(F)cc1F | 280 |  |
| CCCCCCCN(Cc1ccccc1CSc1nc(-c2ccccc2)c(-c2ccccc2)[nH]1)C(=O)Nc1ccc(F)cc1F | 3600 |  |
| CCCCCCCN(CCCCCS(=O)(=O)c1nc(-c2ccccc2)c(-c2ccccc2)[nH]1)C(=O)Nc1ccc(F)cc1F | 16 | AHV (Cricetinae gen. sp.): 30%; Serum cholesterol (Mesocricetus auratus [2]): 318 mg % |
| CCCCCCCN(CCCCCSc1nc(-c2ccccc2)c(-c2ccccc2)[nH]1)C(=O)OC1CCCCC1 | 50 |  |
| CCCCCCCN(CCCCCSc1nc(-c2ccccc2)c(-c2ccccc2)n1-c1ccccc1)C(=O)Nc1ccc(F)cc1F | > 50000 |  |

| SMILES | IC50 [1] [nM] | further results |
| --- | --- | --- |
| CCCCCCCCNC(=O)N(CCCCCSc1nc(-c2ccccc2)c(-c2ccccc2)[nH]1)c1c(F)cc(F)cc1F | 20 |  |
| CCCCCCCN(CCCCCSc1nc(-c2ccccc2)c(-c2ccccc2)n1C)C(=O)Nc1ccc(F)cc1F | 3600 |  |
| CCCCCCCCNC(=O)N(CCCCCSc1nc(-c2ccccc2)c(-c2ccccc2)[nH]1)c1ccc(F)cc1F | 40 |  |
| CCCCCCCCNC(=O)N(CCCCCSc1nc(-c2ccccc2)c(-c2ccccc2)[nH]1)Cc1ccccc1 | 150 |  |
| O=C(Nc1ccc(F)cc1F)N(CCCCCSc1nc(-c2ccccc2)c(-c2ccccc2)[nH]1)CCCCc1ccccc1 | 50 |  |
| O=C(Nc1ccc(F)cc1F)N(CCCCCSc1nc(-c2ccccc2)c(-c2ccccc2)[nH]1)Cc1ccccc1 | 200 |  |
| CCCCCCCN(CCCCCSc1nc(-c2ccccc2)c(-c2ccccc2)[nH]1)C(=O)Nc1c(C(C)C)cccc1C(C)C | 230 |  |
| CCCCCCCCNC(=O)N(CCCCCSc1nc(-c2ccccc2)c(-c2ccccc2)[nH]1)c1ccccc1 | 10 | Serum cholesterol (Mesocricetus auratus [3]): 268 mg % |
| CCCCCCCN(CCCCCSc1nc(-c2ccccc2)c(-c2ccccc2)[nH]1)C(N)=Nc1ccccc1 | 3160 |  |
| CCCCCCCN(CCCCCSc1nc(-c2ccccc2)c(-c2ccccc2)[nH]1)C(=O)C(C)C | 100 |  |
| CCCCCCCN(CCCCCSc1nc(-c2ccccc2)cn1-c1ccccc1)C(=O)Nc1ccc(F)cc1F | 42000 |  |
| CCCCCCCN(CCCCC[S+]([O-])c1nc(-c2ccccc2)c(-c2ccccc2)[nH]1)C(=O)Nc1ccc(F)cc1F (stereo not drawn) | 8 | AHV (Cricetinae gen. sp.): 49%; Serum cholesterol (Mesocricetus auratus [2]): 278 mg % |
| CCCCCCCN(CCCCCCCCSc1nc(-c2ccccc2)c(-c2ccccc2)[nH]1)C(=O)Nc1ccc(F)cc1F | 8 | Serum cholesterol (Mesocricetus auratus [3]): 271 mg % |
| CCCCCCCN(Cc1cccc(CSc2nc(-c3ccccc3)c(-c3ccccc3)[nH]2)c1)C(=O)Nc1ccc(F)cc1F | 30 |  |
| CC(C)NC(=O)N(CCCCCSc1nc(-c2ccccc2)c(-c2ccccc2)[nH]1)c1ccc(F)cc1F | 40 |  |
| CCCCCCCN(CCCCCSc1ncc[nH]1)C(=O)Nc1ccc(F)cc1F | 2900 |  |
| CCCCCCCN(CCCCCSc1nc(-c2ccccc2)c(-c2ccccc2)[nH]1)C(N)=O | 910 |  |
| CCCCCCCN(CCCCCSc1nc(-c2ccccc2)c(-c2ccccc2)[nH]1)C(=O)Cc1ccc(-c2ccccc2)cc1 | 160 |  |
| CCCCCCCN(CCCCCSc1nc(-c2ccccc2)c(-c2ccccc2)[nH]1)C(=O)NCCC | 10 | AHV (Cricetinae gen. sp.): 74%; Serum cholesterol (Mesocricetus auratus [2]): 199 mg % |
| CCCCCCCN(CCCCCSc1nc(-c2ccccc2)c(-c2ccccc2)[nH]1)C(=O)Cc1ccc(F)cc1F | 25 |  |
| CCCCCCCN(CCCCCSc1nc(-c2ccccc2)c(-c2ccccc2)[nH]1)C(=O)Nc1ccc(F)cc1F [LECIMIBIDE] |  | AHV (Cricetinae gen. sp.): 59% and 61%; Serum cholesterol (Mesocricetus auratus [4]): 253 mg %; Serum cholesterol (Mesocricetus auratus [5]): 205 mg % |
| CCCCCCCN(CCCCCSc1nc(-c2ccccc2)c(-c2ccccc2)[nH]1)/C(S)=N\c1c(F)cc(F)cc1F | 30 |  |
| CCCCCCCN(CCCCCSc1nc(-c2ccccc2)c(-c2ccccc2)[nH]1)C(=O)Nc1ccc(-c2ccccc2)cc1 | 70 |  |
| O=C(Nc1ccc(F)cc1F)N(CCCCCSc1nc(-c2ccccc2)c(-c2ccccc2)[nH]1)CCc1ccccc1 | 170 |  |
| CCCCCCCN(CCCCCSc1nc(-c2ccccc2)c(-c2ccccc2)[nH]1)C(=O)OCCC | 34 |  |
| CCCCCCCN(CCCCCSc1nc(-c2ccccc2)c(-c2ccccc2)[nH]1)C(=O)Nc1c(F)cc(F)cc1F | 16 | Serum cholesterol (Mesocricetus auratus [3]): 218 mg %; AHV (Cricetinae gen. sp.): 51% |
